Screens from PubChem BioAssay.
SR-BI DiI inh: mouse SR-BI HDL lipid transfer inhibition | ldlA[mSR-BI] CHO cells, DiI-HDL uptake fluorescence, 3 h | inhibition, % at 12.5 µM | 320,000 compounds, 0.96% hits | AID 488896;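 active = mean replicate inhibition of at least 70% and a set share of replicates each scoring 70 or more; inconclusive = meets just one of the two criteria; inactive = fails both criteria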;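 note: 0% = median of neutral control wells and 100% = median of positive control wells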
UBC13 inh: blocks human UBC13 polyubiquitin chain formation | P61088 | TR-FRET | inhibition, % at 20 µM | 330,000 compounds, 0.47% hits; in the data active = inhibition above about 45%, passing the limit was not always enough; inconclusive = no clear call, values can overlap the other calls
Neddyl block: blocks human cullin neddylation | TR-FRET cullin neddylation, biochemical | inhibition, % at 25 µM | 360,000 compounds, 0.58% hits; in the data active = inhibition above about 36%
SR-BI uptake up: enhances SR-BI lipid uptake from DiI-HDL; 320,000 compounds, 0.096% hits; activation, % at 12.5 µM; CHO ldlA[mSR-BI] cells, DiI-HDL uptake fluorescence, 3 h; 100 = double the neutral-control signal;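 active = mean replicate activation of at least 60% and every replicate at or above 60%; inconclusive = mean or all-replicate condition met, but not both; inactive = mean below 60% and not all replicates reaching 60%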;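 note: 0% = median plate neutral-control signal and 100% = twice that signal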
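Test system: SR-BI-overexpressing, LDLR-lacking CHO cells; Also added: labelled HDL, 10 µg/mL; Measured by: bottom-read cell fluorescence after medium removal, ex 550/em 595 nm; Timing: 3 h uptake period with compound, 37 °C; Buffer or medium: F12, 0.5% BSA, 25 mM HEPES; Doses: single compound concentration, delivered by pin transfer.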
Casp3 counter: inhibits human caspase-3 in UBC13 counter-screen; shares compounds with UBC13 inh; Recombinant caspase-3, Caspase-Glo 3/7 luminescence, 60 min; inhibition, % at 20 µM; 1,400 compounds, 4% hits; AID 488856;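 active = mean inhibition across replicates above about 26%, limit read from the data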;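 note: plate controls were DMSO with caspase-3 for no effect and DMSO wells lacking enzyme for full effect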
UBC13 conf: human UBC13 polyubiquitin inhibition, confirmed. shares compounds with UBC13 inh. UBC13 polyubiquitination, TR-FRET, biochemical. inhibition, % at 10 µM. 1,400 compounds, 68% hits. AID 488859; in the data active = inhibition above about 45%; inconclusive = no clear call, values can overlap the other calls
The depositor's hits bear a star; ? = inconclusive; nt = no result given. Shown are actives, neighbours in structure and some others; about 1.9% of the full set was active somewhere.

SMILES	SR-BI DiI inh	UBC13 inh	Neddyl block	SR-BI uptake up	Casp3 counter	UBC13 conf
CCOC(=O)N1CCN(S(=O)(=O)c2ccc(C(=O)Nc3nnc(CC)o3)cc2)CC1	8	-24	-16	-8	nt	nt
CC(C)C[C@H](NC(=O)c1nc[nH]c1C(=O)N[C@@H](CCCCN)C(=O)OC(C)(C)C)C(=O)OC(C)(C)C	-17	53*	-7	17	0	53*
O=[N+]([O-])c1c(-c2cn[nH]c2)n[nH]c1-c1cn[nH]c1	nt	56*	-17	nt	4	53*
CCC(C)n1ncn(-c2ccc(N3CCN(c4ccc(O)cc4)CC3)cc2)c1=O (stereo not given)	21	-10	4	-21	nt	nt
OC(c1cccc(Cl)c1)c1nc(-c2csc3ccccc23)cs1 (stereo not given)	nt	nt	-31	nt	nt	nt
CCN1CCN(CCCNC(=O)c2ccc3c(c2)NC(=O)/C(=C\c2cccc(C)c2)S3)CC1	-10	55*	21	10	0	65*
CN(C)CCOc1ccc(-c2c(-c3ccccc3)sc3ccccc23)cc1	-15	82*	-39	15	-2	90*
CC(=O)C1C=CC(C)(C(=O)O)C2C=C(C)C(=O)C(C)(O)C12 (stereo not given)	-12	nt	-2	12	nt	nt
OCCN1CCN(CCCN2c3ccccc3Sc3ccc(C(F)(F)F)cc32)CC1	2	87*	-13	-2	-2	92*
Nc1ccc2nc(-c3cccc(-c4nc5ccc(N)cc5[nH]4)n3)[nH]c2c1	-6	100*	-13	6	1	114*
Cc1ccc(-c2c(C(=O)N/N=C/c3sccc3C)nnn2-c2nonc2N)cc1	85*	-7	-5	-85	nt	nt
COc1ccc(C(=O)Nn2c(SCC(=O)N3CCC(C)CC3)nc3ccccc3c2=O)cc1	-17	80*	13	17	85*	84*
COC(=O)c1ccc(C(=O)OC)c(NC(=O)Oc2ccccc2)c1	-12	15	24	12	nt	nt
CC(/C=C/c1ccc2c(c1)OCO2)=N/NC(=O)c1ccncc1	6	-3	-27	-6	nt	nt
COc1ccc(Nc2nnc(-c3ccc(N4CCOCC4)c([N+](=O)[O-])c3)c3ccccc23)cc1	79*	nt	-22	-79	nt	nt
OCCN1CCN(CC/C=C2/c3ccccc3Sc3ccc(C(F)(F)F)cc32)CC1	8	66*	-4	-8	-1	71*
Cc1ccccc1OCc1n(CC(=O)OC2CC(C)CCC2C(C)C)c2ccccc2[n+]1C (stereo not given)	34	55*	0	-34	1	98*
C[C@H](NCc1c[nH]c2ccccc12)c1ccccc1	24	12	-1	-24	nt	nt
CCOC(=O)c1c(NC(=O)C(NCCN(C)C)c2ccccc2)sc2c1CCCC2 (stereo not given)	6	48*	19	-6	-3	88*
O=C(CCCCCn1c(SCc2ccncc2)nc2ccccc2c1=O)NCc1ccco1	-11	69*	5	11	-3	47*
COc1ccccc1OCC(=O)Nc1cc2c(cc1C(=O)O)OCCCO2	7	1	25	-7	nt	nt
COc1ccc(CCNC(=O)Cn2c(=O)n(-c3ccc(C)c(F)c3)c(=O)c3sccc32)cc1OC	nt	49*	0	nt	0	46*
C#CCOCCOCCOCCNc1nc(N2CCN(C(=O)[C@H]([C@@H](C)CC)n3cc([C@@H](N)Cc4ccc(O)cc4)nn3)CC2)nc(N2CCN(C(=O)[C@H]([C@@H](C)CC)n3cc([C@@H](N)CC(C)C)nn3)CC2)n1	0	68*	-22	0	-3	41
CC1(C(=O)Nc2ccc(F)c(Cl)c2)Cc2c(-c3ccc(C(N)=O)cc3)ccnc2O1 (stereo not given)	nt	nt	5	nt	nt	nt
CCOC(=O)[C@H]1[C@H]2COc3cc(OC)ccc3[C@@H]2N2C(=O)CN(Cc3ccc(OC)cc3)C(=O)[C@@]12C	-15	-5	-11	15	nt	nt
CCCCCCCCCCCCCCCC(O)C(N)CO (stereo not given)	-2	111*	7	2	2	101*
CCCN(C)C1CN(Cc2cn(CCCC(=O)OC)nn2)S(=O)(=O)C1 (stereo not given)	nt	nt	3	nt	nt	nt
CC(C)NC(=O)C1(C)CCN1C(=O)c1cccn1C (stereo not given)	nt	nt	6	nt	nt	nt
COc1ccc(OC)c(/C=N/NC(=O)c2ccc(N(C)S(=O)(=O)c3ccccc3)cc2)c1	51	-6	nt	-51	nt	nt
CCOc1ccc(CCNC(=O)c2c(C)nn(-c3ccccc3)c2Cl)cc1OCC	37	-1	-4	-37	nt	nt
